Compound activity (PubChem BioAssay)
VIM-2 inhibitor = VIM-2 metallo-beta-lactamase inhibitors, primary screen, biochemical, epi-absorbance readout, Pseudomonas aeruginosa enzyme; hit rate 0.89% among 290,000; purified VIM-2, nitrocefin hydrolysis, epi-absorbance fluorescence; inhibition, % at 5.6 µM;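 active means inhibition above the mean of all tested compounds plus 3 SD, cutoff set per screening run, cut at about 7.5% in these data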;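 further: red hydrolysis product quenches plate fluorescence so inhibitors raise well fluorescence; 0% = enzyme with DMSO and 100% = DMSO without enzyme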
IMP-1 inh = IMP-1 metallo-beta-lactamase inhibitors, primary screen, biochemical, epi-absorbance readout, Pseudomonas aeruginosa enzyme. metallo-beta-lactamase IMP-1 (Pseudomonas aeruginosa). purified IMP-1, nitrocefin hydrolysis, epi-absorbance fluorescence. inhibition, % at 5.6 µM. hit rate 0.45% among 290,000;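 active means inhibition above the mean plus 3 SD of all compounds in the same screening run, cut at about 4.5% in these data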;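 further: 0% = IMP-1 with DMSO and 100% = DMSO wells lacking enzyme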
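Test system: recombinant IMP-1 enzyme, purified / Medium: HEPES buffer pH 7.1 with ZnSO4 and Brij 35 / Doses: single dose, 5.6 µM / Times: 25 °C, 15 min preincubation, 25 min reaction / Detection: Epi-absorbance via hydrolysed-nitrocefin quenching of white-plate fluorescence, 480/530 nm, EDTA stop / Evaluation: percent inhibition from optical density relative to buffer-blank wells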
PAFAH1B2 FP inh = PAFAH1B2 enzyme inhibitors, primary screen, biochemical, fluorescence polarization, human; Platelet-activating factor acetylhydrolase IB subunit alpha2 (Homo sapiens), P68402; recombinant PAFAH1B2, FP-rhodamine activity probe; inhibition, % at 3.39 µM; hit rate 1.2% among 340,000; AID 492953, 2010;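 active means inhibition above the mean of all tested compounds plus 3 SD, cut at about 24% in these data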;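 further: 0% = enzyme with DMSO and 100% = wells lacking PAFAH1B2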
Target sequence (P68402 whole entry, looked up): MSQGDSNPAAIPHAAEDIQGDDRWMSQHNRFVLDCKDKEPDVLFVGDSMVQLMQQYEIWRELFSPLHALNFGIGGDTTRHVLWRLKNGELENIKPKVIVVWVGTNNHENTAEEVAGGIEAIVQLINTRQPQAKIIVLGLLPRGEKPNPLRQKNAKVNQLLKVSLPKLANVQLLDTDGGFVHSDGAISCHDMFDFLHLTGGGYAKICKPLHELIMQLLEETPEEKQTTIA
PAFAH2 inh = PAFAH2 enzyme inhibitors, primary screen, biochemical, fluorescence polarization, human; Platelet-activating factor acetylhydrolase 2, cytoplasmic (Homo sapiens), Q99487; recombinant PAFAH2, FP-rhodamine activity probe; inhibition, % at 3.39 µM; hit rate 0.99% among 340,000; AID 492956, 2010;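 active means inhibition above the mean over all tested compounds plus 3 SD, cut at about 30% in these data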;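 further: inhibitors block probe labeling of enzyme so polarization drops; 0% = enzyme with DMSO and 100% = wells lacking PAFAH2 protein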
PAFAH1B3 FP inh = PAFAH1B3 enzyme inhibitors, primary screen, biochemical, fluorescence polarization, human; recombinant PAFAH1B3, FP-rhodamine probe; hit rate 0.28% among 340,000; Platelet-activating factor acetylhydrolase IB subunit alpha1 (Homo sapiens), Q15102; AID 492972, 2010; inhibition, % at 3.39 µM;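 active means inhibition above the screen-wide average of all tested compounds plus 3 SD, cut at about 25% in these data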;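 further: 0% = enzyme with DMSO only and 100% = wells lacking PAFAH1B3 protein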
pPAFAH FP inh = pPAFAH enzyme inhibitors, primary screen, biochemical, fluorescence polarization, human | recombinant pPAFAH, FP-rhodamine probe fluorescence polarization | inhibition, % at 3.39 µM | hit rate 1.5% among 330,000 | AID 463082, 2010;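 active means inhibition above the mean inhibition across the screen plus 3 SD, cut at about 25% in these data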;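 further: inhibitors block binding of the rhodamine activity-based probe so polarization drops; 0% = enzyme with DMSO and 100% = wells lacking pPAFAH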
Target sequence (Q13093 whole entry, looked up): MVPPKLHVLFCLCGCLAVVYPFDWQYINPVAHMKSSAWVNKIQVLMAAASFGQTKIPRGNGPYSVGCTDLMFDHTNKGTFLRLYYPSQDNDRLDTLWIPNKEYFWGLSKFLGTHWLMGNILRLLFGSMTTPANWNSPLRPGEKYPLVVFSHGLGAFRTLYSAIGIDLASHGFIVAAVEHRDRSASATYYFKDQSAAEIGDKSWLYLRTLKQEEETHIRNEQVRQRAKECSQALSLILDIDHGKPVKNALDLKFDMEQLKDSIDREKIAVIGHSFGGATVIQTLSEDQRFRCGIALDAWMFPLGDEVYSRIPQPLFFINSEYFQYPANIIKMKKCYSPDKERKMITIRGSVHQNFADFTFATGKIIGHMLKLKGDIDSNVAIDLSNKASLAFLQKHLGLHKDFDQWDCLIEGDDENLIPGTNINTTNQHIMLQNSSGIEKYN
Numbers without * were called inactive. Hits are enriched below; roughly 3.6% of the tested compounds scored in any of these assays.

For CCn1c(SCC(=O)N2CCN(c3ccccc3)CC2)nc2c([nH]c3ccccc32)c1=O the results were VIM-2 inhibitor -4, IMP-1 inh -3, PAFAH1B2 FP inh 0, PAFAH2 inh -8, PAFAH1B3 FP inh 6 and pPAFAH FP inh 1.
CSc1nc(NCCCO)c2c3c(sc2n1)CN(C)CC3 was read as VIM-2 inhibitor 9.4*, IMP-1 inh -1, PAFAH1B2 FP inh 4, PAFAH2 inh 6, PAFAH1B3 FP inh -1 and pPAFAH FP inh -7.
For Cc1cc(C)c(NC(=O)CNC(=O)COC(=O)/C=C/c2cccs2)c(C)c1 the results were PAFAH1B2 FP inh 5, PAFAH2 inh 8, PAFAH1B3 FP inh 8 and pPAFAH FP inh 27*.
For O=C(C#Cc1ccccc1)c1ccco1 the results were VIM-2 inhibitor -4, IMP-1 inh -2, PAFAH1B2 FP inh 7, PAFAH2 inh 0, PAFAH1B3 FP inh 10 and pPAFAH FP inh 2.
`COCCNC(=O)CCc1ccc(S(=O)(=O)Nc2ccc(C)cc2)cc1` gave VIM-2 inhibitor -4, IMP-1 inh -6, PAFAH1B2 FP inh 12, PAFAH2 inh 1, PAFAH1B3 FP inh -4 and pPAFAH FP inh 25*.
For Cc1cc(C)c(C)c(S(=O)(=O)N2CCN(C(=O)c3ccccn3)CC2)c1C the results were PAFAH1B2 FP inh 2, PAFAH2 inh -7, PAFAH1B3 FP inh 6 and pPAFAH FP inh -7.
`CCc1cc(=O)oc2cc(OCC(=O)NCCCn3ccnc3)ccc12` gave VIM-2 inhibitor 11*, IMP-1 inh -2, PAFAH1B2 FP inh 5, PAFAH2 inh 1, PAFAH1B3 FP inh 1 and pPAFAH FP inh 1.
CCOC(=O)c1cc2occc2n1Cc1ccc(F)cc1 was read as VIM-2 inhibitor -3, IMP-1 inh 24*, PAFAH1B2 FP inh 8, PAFAH2 inh -6, PAFAH1B3 FP inh 11 and pPAFAH FP inh 1.
Screening COc1ccc(NS(=O)(=O)c2ccc(NC(=O)C3CCCO3)cc2)cc1 (configuration not stated) returned VIM-2 inhibitor 0, IMP-1 inh 0, PAFAH1B2 FP inh 2, PAFAH2 inh -6, PAFAH1B3 FP inh -1 and pPAFAH FP inh 26*.
For O=S(=O)(c1ccc(F)cc1)N1CCN=C1SCc1cccnc1 the results were VIM-2 inhibitor -2, IMP-1 inh -1, PAFAH1B2 FP inh 8, PAFAH2 inh 6, PAFAH1B3 FP inh 2 and pPAFAH FP inh -2.
S=c1[nH]nc(-c2ccccc2)n1/N=C/C=C/c1ccco1 was read as VIM-2 inhibitor 1, IMP-1 inh -4, PAFAH1B2 FP inh 1, PAFAH2 inh 11, PAFAH1B3 FP inh 15 and pPAFAH FP inh 31*.
Nc1ccc(C(=O)N/N=C/c2cn(Cc3ccc(F)cc3)c3ccccc23)cc1 was read as VIM-2 inhibitor -3, IMP-1 inh -3, PAFAH1B2 FP inh 3, PAFAH2 inh 2 and PAFAH1B3 FP inh 15.
`Cc1nc2nc3c(c(=O)n2[nH]1)CCC3` gave VIM-2 inhibitor -2, IMP-1 inh -5, PAFAH1B2 FP inh 1, PAFAH2 inh 2, PAFAH1B3 FP inh 0 and pPAFAH FP inh -3.
`CCOC(=O)c1ccc2c(c1)C1C=CCC1C(C(=O)OCC)N2` (configuration not stated) gave VIM-2 inhibitor -3, IMP-1 inh -2, PAFAH1B2 FP inh 3, PAFAH2 inh 10, PAFAH1B3 FP inh 15 and pPAFAH FP inh 28*.
For O=C(COC(=O)c1ccc(S(=O)(=O)NCc2ccco2)cc1)NCC1CCCCC1 the results were VIM-2 inhibitor -2, IMP-1 inh -3, PAFAH1B2 FP inh 5, PAFAH2 inh 1, PAFAH1B3 FP inh 4 and pPAFAH FP inh 20.
CCOC(=O)c1c(C)[nH]c(C(=O)OCc2ccc(F)cc2)c1C was read as VIM-2 inhibitor -2, IMP-1 inh -2, PAFAH1B2 FP inh 2, PAFAH2 inh 6 and PAFAH1B3 FP inh 8.
For COc1ccc(C)cc1NS(=O)(=O)c1ccc(Cl)nc1 the results were PAFAH1B2 FP inh 3, PAFAH2 inh -3, PAFAH1B3 FP inh 6 and pPAFAH FP inh 2.
For CCCCCCCc1nc2c(=O)n(C)c3ccccc3c2o1 the results were VIM-2 inhibitor -4, IMP-1 inh -5, PAFAH1B2 FP inh 1, PAFAH2 inh 5, PAFAH1B3 FP inh 4 and pPAFAH FP inh 31*.
Screening Cc1cccc(Nc2nnc(SC/C(O)=C(\C#N)c3nc4ccccc4[nH]3)s2)c1C returned VIM-2 inhibitor -1, IMP-1 inh -2, PAFAH1B2 FP inh 21, PAFAH2 inh 11, PAFAH1B3 FP inh 9 and pPAFAH FP inh 28*.
For O=C(O)CSC1CC(=O)N(c2ccc(Cl)c(Cl)c2)C1=O (configuration not stated) the results were VIM-2 inhibitor 0, IMP-1 inh -1, PAFAH1B2 FP inh 5, PAFAH2 inh -8, PAFAH1B3 FP inh 6 and pPAFAH FP inh 4.
Screening COc1cc(NC(=O)COC(=O)/C=C/c2c(C)nn(C3CCS(=O)(=O)C3)c2Cl)cc(OC)c1OC (configuration not stated) returned VIM-2 inhibitor -1, IMP-1 inh -2, PAFAH1B2 FP inh 2, PAFAH2 inh 0, PAFAH1B3 FP inh 2 and pPAFAH FP inh 1.
CC(C)NC(=O)NC(=O)COC(=O)c1ccc(S(=O)(=O)Nc2ccccc2)cc1 was read as VIM-2 inhibitor -6, IMP-1 inh -4, PAFAH1B2 FP inh 1, PAFAH2 inh 10, PAFAH1B3 FP inh 6 and pPAFAH FP inh 25*.
Screening COc1ccccc1N1CCN(C(=O)c2cc3c(=O)n(C)c4ccccc4c3n2C)CC1 returned VIM-2 inhibitor 8.8*, IMP-1 inh -2, PAFAH1B2 FP inh 8, PAFAH2 inh 2, PAFAH1B3 FP inh 14 and pPAFAH FP inh -1.
For O=C(N/N=C/c1ccc([N+](=O)[O-])o1)c1ccccc1NS(=O)(=O)c1cccs1 the results were VIM-2 inhibitor -4, IMP-1 inh -10, PAFAH1B2 FP inh 6, PAFAH2 inh 6, PAFAH1B3 FP inh 5 and pPAFAH FP inh 34*.
O=C(c1cc(C2CC2)nn1-c1ccccc1)N1CCN(Cc2c(F)cccc2Cl)CC1 was read as PAFAH1B2 FP inh 0, PAFAH2 inh 2, PAFAH1B3 FP inh 5 and pPAFAH FP inh 5.
Screening COc1ccc(Cl)cc1NC(=O)CN(C)C(=O)c1cn(-c2ccccc2)nc1-c1cccnc1 returned PAFAH1B2 FP inh -4, PAFAH2 inh -4, PAFAH1B3 FP inh 3 and pPAFAH FP inh 4.
Screening Cc1ccc(C(=O)N2CCC3CC2c2cc(-c4ccc5c(c4)OCO5)ccc23)cc1 (configuration not stated) returned PAFAH1B2 FP inh -1, PAFAH2 inh 5 and PAFAH1B3 FP inh 2.
